Here are results for two compounds from ChEMBL document CHEMBL1151755, “Crystal structure of the peroxisome proliferator-activated receptor gamma (PPARgamma) ligand binding domain complexed with a novel partial agonist: a new region of the hydrophobic pocket could be exploited for drug design” (J Med Chem, 2008).

For test [1], the target named is T1, Oxysterols receptor LXR-alpha (Homo sapiens) (UniProt Q13133).
T1 sequence (whole entry): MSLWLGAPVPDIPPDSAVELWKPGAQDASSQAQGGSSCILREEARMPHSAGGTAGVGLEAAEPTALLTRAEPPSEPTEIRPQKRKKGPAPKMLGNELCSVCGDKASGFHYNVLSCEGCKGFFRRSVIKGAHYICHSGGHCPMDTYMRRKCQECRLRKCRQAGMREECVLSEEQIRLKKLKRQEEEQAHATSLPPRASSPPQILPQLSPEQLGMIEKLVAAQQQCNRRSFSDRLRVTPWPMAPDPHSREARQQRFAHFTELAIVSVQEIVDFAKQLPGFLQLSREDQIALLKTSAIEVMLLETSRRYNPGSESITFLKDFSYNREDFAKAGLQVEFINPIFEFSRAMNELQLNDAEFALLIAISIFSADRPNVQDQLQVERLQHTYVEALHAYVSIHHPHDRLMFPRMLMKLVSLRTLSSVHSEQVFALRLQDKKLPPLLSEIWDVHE
Put plainly: Increase in transcriptional activity of LXRalpha ligand binding domain expressed in human Hep G2 cells co-transfected with Gal4-DBD by luciferase reporter gene assay. It is filed as cell-based. The conditions noted are these: HepG2. Summed up: (§1)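 HepG2 cells transfected for 4 h by calcium phosphate coprecipitation with 100 ng pGal4UAS-luciferase, 50 ng Gal4-LBD receptor vector and 300 ng CMV-β-galactosidase plasmid for normalization. Cells were washed in PBS, then refed with serum-free DMEM/F-12 containing penicillin/streptomycin and compound or 0.1% ethanol vehicle for 20 h. Luciferase read-out was normalized to β-galactosidase. Experiments were repeated at least three times.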

For test [2], the target named is T2, Peroxisome proliferator-activated receptor alpha (Mus musculus, UniProt P23204).
T2 sequence (P23204 whole entry): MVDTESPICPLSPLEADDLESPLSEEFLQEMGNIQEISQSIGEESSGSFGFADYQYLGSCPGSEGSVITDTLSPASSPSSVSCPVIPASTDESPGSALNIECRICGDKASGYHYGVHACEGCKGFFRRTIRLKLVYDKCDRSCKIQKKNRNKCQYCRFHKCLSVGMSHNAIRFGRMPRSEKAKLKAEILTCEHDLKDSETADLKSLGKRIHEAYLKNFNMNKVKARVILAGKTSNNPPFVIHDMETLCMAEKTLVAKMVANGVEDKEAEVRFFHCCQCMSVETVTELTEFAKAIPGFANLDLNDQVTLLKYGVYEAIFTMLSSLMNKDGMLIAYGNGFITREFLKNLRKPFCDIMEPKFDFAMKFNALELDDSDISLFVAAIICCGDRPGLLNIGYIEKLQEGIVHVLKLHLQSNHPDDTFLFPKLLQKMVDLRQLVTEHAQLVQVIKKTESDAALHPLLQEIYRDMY
Put plainly: (§2) Agonist activity at mouse PPARalpha ligand binding domain expressed in human Hep G2 cells co-transfected with Gal4-DBD by luciferase reporter gene assay. It is filed as cell-based, HepG2. (In general: Reporter assays use an easily measured gene product as a stand-in for the process of interest.)

Another test deals with HepG2. The test can be described thus: Increase in transcriptional activity of ROR ligand binding domain expressed in human Hep G2 cells co-transfected with Gal4-DBD by luciferase reporter gene assay. It is filed as cell-based. In short, it runs like this: as §1
The target of test [3] is T3, Peroxisome proliferator-activated receptor alpha (Homo sapiens) (UniProt Q07869).
T3 sequence (whole entry): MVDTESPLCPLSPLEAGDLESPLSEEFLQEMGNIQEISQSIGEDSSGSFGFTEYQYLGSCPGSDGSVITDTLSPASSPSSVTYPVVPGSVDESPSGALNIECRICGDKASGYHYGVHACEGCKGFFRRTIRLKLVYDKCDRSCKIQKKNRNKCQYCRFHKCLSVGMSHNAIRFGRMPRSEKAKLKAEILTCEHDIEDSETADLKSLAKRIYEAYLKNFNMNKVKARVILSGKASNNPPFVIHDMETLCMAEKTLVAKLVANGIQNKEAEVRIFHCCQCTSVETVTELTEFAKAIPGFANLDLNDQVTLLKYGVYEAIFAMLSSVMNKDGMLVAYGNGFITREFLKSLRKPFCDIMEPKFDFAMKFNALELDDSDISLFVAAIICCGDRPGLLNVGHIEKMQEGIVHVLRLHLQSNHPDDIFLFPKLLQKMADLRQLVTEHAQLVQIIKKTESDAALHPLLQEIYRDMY
The test can be described thus: Agonist activity at human PPARalpha ligand binding domain expressed in human Hep G2 cells co-transfected with Gal4-DBD by luciferase reporter gene assay. It is filed as cell-based. As to conditions: HepG2. In short, it runs like this: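 Gal4-LBD fusion vector (50 ng) was co-transfected with pGal4UAS-luciferase (100 ng) and pCMVβ β-galactosidase normalizer (300 ng) into HepG2 cells by calcium phosphate for 4 h. Cells were washed, then given serum-free DMEM/F-12 with ligand or 0.1% ethanol vehicle for 20 h. Luciferase was normalized to β-galactosidase.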

Test [4] deals with T4, Peroxisome proliferator-activated receptor alpha (Mus musculus) (UniProt P23204).
T4 sequence (whole entry): T2 sequence (P23204 whole entry)
The test is described as §2. The conditions noted are these: HepG2. It is filed as cell-based.

What is called EC50 is the concentration at which the effect is half-maximal. A higher EC50 goes with lower potency in that assay.

Calls of active or inactive are those of the source. The rule behind the calls is not given here.

With `O=C(O)[C@H](Cc1ccccc1)Oc1ccc(-c2ccccc2)cc1`, the result (in test [1]; in the test with HepG2) was inactive. Also, in test [2], the EC50 was determined as 260 nM.

In the case of `O=C(O)[C@@H](Cc1ccccc1)Oc1ccc(-c2ccccc2)cc1`, the result in test [3] and in test [4] was inactive.
